Source: PubChem BioAssay
In the library only some 1.4% were active in any assay of this set; here they are far more common.
SR-BI DiI-HDL act: SR-BI HDL lipid transfer activation | CHO ldlA[mSR-BI] cells, DiI-HDL uptake fluorescence, 3 h; 100 = double the neutral-control signal | 320,000 tested, 0.096% active | activation, % at 12.5 µM;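 active = mean replicate activation of at least 60% and every replicate at or above 60%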;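 also: 0% = median plate neutral-control signal and 100% = twice that signal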
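Material – SR-BI-overexpressing, LDLR-lacking CHO cells · Medium – BSA-supplemented, HEPES-buffered Ham's F12, pH 7.4 · Doses – single concentration · Times – compound with DiI-HDL co-incubation, 3 h at 37 °C · Measured by – bottom-read fluorescence, 550/595 nm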
PKA-R2B act: PKA-R2B complex activation | P22694+P31323 | PKA-R2B holoenzyme dissociation, Cy5-IP20 fluorescence polarization; R2B truncated from residue 108, S112A mutant; 0% DMSO only, 100% 113 µM cGMP | activation, % at 11.4 µM | 340,000 tested, 0.079% active | AID 504700;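 active = activation above a cutoff set at the mean over all compounds plus 3 SD, cut at about 18% in these data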;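 also: higher means more holoenzyme dissociation and a rise in polarization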
Target sequence (P31323 whole entry, looked up, other chains not shown, the tested form may be a part): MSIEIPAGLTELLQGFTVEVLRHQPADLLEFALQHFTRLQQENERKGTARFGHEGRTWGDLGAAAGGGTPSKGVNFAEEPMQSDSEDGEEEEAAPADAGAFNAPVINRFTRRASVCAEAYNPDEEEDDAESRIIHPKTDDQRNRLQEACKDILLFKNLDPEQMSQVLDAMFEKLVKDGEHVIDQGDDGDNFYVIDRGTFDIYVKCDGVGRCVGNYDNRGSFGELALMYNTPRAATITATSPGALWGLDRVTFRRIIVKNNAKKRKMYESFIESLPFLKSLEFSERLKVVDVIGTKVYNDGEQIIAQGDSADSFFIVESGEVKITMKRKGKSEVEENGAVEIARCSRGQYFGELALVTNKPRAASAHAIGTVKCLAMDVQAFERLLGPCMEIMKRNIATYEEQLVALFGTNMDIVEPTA
PKA-R1A act: activates the PKA-R1A holoenzyme complex. P00514+P68181. PKA-R1A dissociation, Cy5-IP20 fluorescence polarization; scaled: DMSO 0%, 113 µM cGMP 100%. activation, % at 11.4 µM. 340,000 tested, 0.083% active. AID 504707;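 active = percent activation above the mean of all tested compounds plus 3 SD, cut at about 19% in these data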;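 also: higher means more PKAc released from R1A so a rise in polarization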
SR-BI DiI inh: inhibitors of mouse SR-BI mediated HDL lipid uptake; ldlA[mSR-BI] CHO cells, DiI-HDL uptake fluorescence, 3 h; 320,000 tested, 0.96% active; Q61009; AID 488896; inhibition, % at 12.5 µM;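 active = mean replicate inhibition of at least 70% and a set share of replicates each scoring 70 or more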;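 also: 0% = median of neutral control wells and 100% = median of positive control wells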
Vif imaging: blocks HIV Vif function. inhibition, % at 7.49 µM. HEK293T cells, Vif self-association by quenched fluorescence, imaging, 24 h. 340,000 tested, 0.35% active; in the data active = inhibition above about 50%, passing the limit was not always enough
R2B FP artifact: counter-screen for PKA-R2B activators: fluorescence polarization artifacts; AID 504796; activation, % at 11.4 µM; FP artifact counterscreen; 270 tested, 6% active; shares compounds with PKA-R2B act; in the data active = activation above about 20%;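 also: Cy5 labelled IP20 peptide probe with compound but no PKA protein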
PKA-R2B confirm: PKA-R2B complex activation, confirmation | shares compounds with PKA-R2B act | fluorescence polarization | activation, % at 11.4 µM | 270 tested, 9% active | AID 504797; in the data active = activation above about 19%
Target sequence (P31323 whole entry, looked up): as the sequence (P31323 whole entry, looked up, other chains not shown, the tested form may be a part) above
The depositor's hits bear a star.

For CC1CC(C)CN(S(=O)(=O)c2cccc3nsnc23)C1 (centres undefined) the results were SR-BI DiI-HDL act -6, PKA-R2B act 4, PKA-R1A act -8, SR-BI DiI inh 6 and Vif imaging -7.
COCCNC(=O)C1(C)CCCN(Cc2cc(-c3ccccc3)nn2C)C1 (centres undefined) was read as Vif imaging 1.
CCN(CC)CCNC(=O)c1ccc(NC2=NC3CS(=O)(=O)CC3S2)cc1 (centres undefined) was read as SR-BI DiI-HDL act 16, PKA-R2B act 19*, PKA-R1A act 12, SR-BI DiI inh -16, R2B FP artifact 2 and PKA-R2B confirm 0.
`Cc1noc(C)c1NC(=O)Nc1ccc2c(c1)C(=O)N([C@H](C)CO)C[C@@H](C)[C@@H](CN(C)S(=O)(=O)c1cn(C)cn1)OCCCC[C@H](C)O2` gave PKA-R2B act 14, PKA-R1A act -1 and Vif imaging 6.
For COc1ccc(NC(=S)N2CCN(C(=O)c3ccco3)CC2)cc1OC the results were SR-BI DiI-HDL act -12, PKA-R2B act -12, PKA-R1A act -4, SR-BI DiI inh 12 and Vif imaging -3.
Screening O=C(CCSCCC(=O)NCC1CCCO1)NCC1CCCO1 (centres undefined) returned SR-BI DiI-HDL act -8, PKA-R2B act 20*, PKA-R1A act -2, SR-BI DiI inh 8, Vif imaging -1, R2B FP artifact 4 and PKA-R2B confirm 0.
For Cc1ccc(C(=O)Nc2ccccc2C(=O)N2CCOCC2)cc1[N+](=O)[O-] the results were SR-BI DiI-HDL act 29, PKA-R2B act 20*, PKA-R1A act 5, SR-BI DiI inh -29, Vif imaging 4, R2B FP artifact 0 and PKA-R2B confirm 4.
Screening CCOC(=O)N1CCN(Cc2nc3c(c(=O)n(C)c(=O)n3C)n2Cc2ccc(F)cc2)CC1 returned SR-BI DiI-HDL act 3, PKA-R2B act 19*, PKA-R1A act -6, SR-BI DiI inh -3, Vif imaging 2, R2B FP artifact 4 and PKA-R2B confirm 4.
Screening CCOc1ccc(CC(=O)NCc2cn3c(C)csc3n2)cc1 returned SR-BI DiI-HDL act -3, PKA-R2B act 22*, PKA-R1A act -2, SR-BI DiI inh 3, Vif imaging -23, R2B FP artifact 0 and PKA-R2B confirm 4.
`Cc1ccc(Cc2c(-c3ccc(Cl)cc3)nc3cc(C)ccn23)cc1` gave PKA-R2B act 3, PKA-R1A act -9 and Vif imaging 7.
CCCCC1OC23CCCCC2C(C#N)(C#N)C1(C#N)C(=N)O3 (centres undefined) was read as SR-BI DiI-HDL act 35, PKA-R2B act -10, PKA-R1A act 9, SR-BI DiI inh -35 and Vif imaging -7.
Screening CCC(CC)C(=O)N(C)c1c(C)nc2c(OCc3cc(Cl)cc(Cl)c3)cccn12 returned Vif imaging -20.
CC1CN(Cc2nnc(-c3ccccc3)o2)CC(C)O1 (centres undefined) was read as SR-BI DiI-HDL act 37, PKA-R2B act 22*, PKA-R1A act -4, SR-BI DiI inh -37, Vif imaging -4, R2B FP artifact 4 and PKA-R2B confirm 2.
CCOC(=O)/C(=N\Nc1ccc(C(C)=O)cc1)c1csc(Nc2ccccc2)n1 was read as SR-BI DiI-HDL act -51, PKA-R2B act -1, PKA-R1A act 5, SR-BI DiI inh 51 and Vif imaging 8.
`Cc1nc(CSc2nsc(/C=C/N(C)C)c2C#N)cs1` gave SR-BI DiI-HDL act -17, PKA-R2B act 3, PKA-R1A act 1, SR-BI DiI inh 17 and Vif imaging 13.
`OC(CCCN1CCC(O)(c2ccc(Cl)cc2)CC1)c1ccc(F)cc1` (centres undefined) gave SR-BI DiI-HDL act 11, PKA-R2B act 19*, PKA-R1A act 2, SR-BI DiI inh -1, Vif imaging -6, R2B FP artifact 6 and PKA-R2B confirm 2.
Screening CC(C)Oc1ccc(S(=O)(=O)N2CCCCC2)cc1NC(=O)CC1OC(=O)c2ccccc21 (centres undefined) returned SR-BI DiI-HDL act -6, PKA-R2B act 20*, PKA-R1A act -3, SR-BI DiI inh 6, Vif imaging -9, R2B FP artifact -3 and PKA-R2B confirm 0.
`[N-]=[N+]=NC[C@H](Cc1ccccc1)N1CCN(Cc2ccccc2)CCC1=O` gave SR-BI DiI-HDL act 20, PKA-R2B act -7, PKA-R1A act 8, SR-BI DiI inh -20 and Vif imaging -1.
`CCOC(=O)C1CCN(C(=O)c2cc(COc3ccc(F)cc3F)on2)CC1` gave SR-BI DiI-HDL act 13, PKA-R2B act 20*, PKA-R1A act 11, SR-BI DiI inh -13, Vif imaging -35, R2B FP artifact 3 and PKA-R2B confirm 6.
CCOC(=O)/C(=N\Nc1ccc(Br)cc1)N1CCN(c2ccccc2OC)CC1 was read as SR-BI DiI-HDL act -77, PKA-R2B act 21*, PKA-R1A act -2, SR-BI DiI inh inconclusive, Vif imaging -1, R2B FP artifact 1 and PKA-R2B confirm 3.
O=C(CN1C(=O)c2cccc3cccc(c23)C1=O)NCCN1CCOCC1 was read as SR-BI DiI-HDL act 16, PKA-R2B act 9, PKA-R1A act 4, SR-BI DiI inh -16 and Vif imaging -6.
Cc1ccc(NC(=O)c2sc3nc(N4CCOCC4)c4c(c3c2N)CC(C)(C)OC4)cc1 was read as SR-BI DiI-HDL act -26, PKA-R2B act 8, PKA-R1A act -11, SR-BI DiI inh 26 and Vif imaging -7.
For CCN1CCN(c2ccc(S(=O)(=O)N3CCOCC3)cc2NC(=O)c2ccc(F)cc2Cl)CC1 the results were SR-BI DiI-HDL act 20, PKA-R2B act 19*, PKA-R1A act -1, SR-BI DiI inh -20, Vif imaging -7, R2B FP artifact 2 and PKA-R2B confirm 0.
`COc1ccc(NC(=O)Nc2ccc3c(c2)C(=O)N([C@H](C)CO)C[C@H](C)[C@@H](CN(C)C(=O)Nc2ccc(C(F)(F)F)cc2)O3)cc1` gave SR-BI DiI-HDL act -21, PKA-R2B act 19*, PKA-R1A act -6, SR-BI DiI inh 21, Vif imaging -5, R2B FP artifact 1 and PKA-R2B confirm -3.
C/C(=N\Nc1ccc(Cl)c(C(=O)O)c1)c1cc2ccccc2o1 was read as SR-BI DiI-HDL act 10, PKA-R2B act 0, PKA-R1A act -6, SR-BI DiI inh -10 and Vif imaging 4.
Screening COC(=O)Cc1cnc(NC(=O)C2C3CCC(C3)C2C(=O)O)s1 (centres undefined) returned SR-BI DiI-HDL act -8, PKA-R2B act 19*, PKA-R1A act 4, SR-BI DiI inh 8, Vif imaging -4, R2B FP artifact 2 and PKA-R2B confirm 4.
